These results are taken from ChEMBL document CHEMBL1121814, “Monophenolic 2-(dipropylamino)indans and related compounds: central dopamine-receptor stimulating activity” (1981).

Experiment [1] is filed under the species Canis familiaris. The experiment in a line: Total dose at which the animal vomits. In kind it is functional, Canis lupus familiaris. A digest of the protocol:
(§1)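 Four female beagles (8–15 kg) with free access to food and water, not pretreated. Drug was infused iv at constant rate into the cephalic vein. The rate (k0) was set so that vomiting would be expected about 10 min after the start of infusion. The total dose infused at vomiting was recorded. Relative k0 is the compound's k0 divided by the apomorphine k0.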

The species named for experiment [2] is Rattus norvegicus. The experiment in a line: Estimated dose giving an approximately maximal decrease of the DA synthesis rate. It is filed as functional. A digest of the protocol:
(§2)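 Male Sprague–Dawley rats (200–350 g) were reserpinized, then given the drug sc in saline at four to six dose levels. NSD 1015 (100 mg/kg ip) was given 30 min before death to block decarboxylase. DOPA accumulation was measured spectrophotometrically in the limbic system and striatum as an index of DA synthesis rate. ED50 and ED100 were read from separate dose–response curves for each brain area. Experiments ran 9–12 a.m.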

The species named for experiment [3] is Rattus norvegicus. The experiment in a line: Estimated dose giving a half-maximal decrease of the DA synthesis rate in the striatum of rat brain. It is filed as functional. In a few lines:
as §2

Experiment [4] is filed under the species Rattus norvegicus. The experiment in a line: Motor activity in reserpinized rats at the biochemical ED50 dose level expressed as accumulation counts per 60 min. It is filed as functional. In a few lines: (§3)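 Male Sprague–Dawley rats (200–350 g) pretreated with reserpine 10 mg/kg ip 6 h beforehand. Drugs in saline given sc at doses matching the biochemical ED50 and ED100 for the DA-synthesis decrease. Each rat was caged singly in a photocell motility meter right after dosing and counts were accumulated over 60 min, testing between 1 and 6 p.m. Means ± SEM, n = 3–4, compared by ANOVA then Student's t test.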

The species named for experiment [5] is Rattus norvegicus. The experiment in a line: Estimated dose giving a half-maximal decrease of the DA synthesis rate in the limbic system of rat brain. In kind it is functional. In a few lines: as §2
The species named for experiment [6] is Rattus norvegicus. Kind of experiment: Motor activity in reserpinized rats at the biochemical ED100 dose level expressed as accumulation counts per 60 min. In kind it is functional. In a few lines:
as §3

The subject of experiment [7] is Rattus norvegicus. The experiment in a line: Estimated dose giving a half-maximal decrease of the DA synthesis rate in the striatum of rat brain; I = Inactive (>45 umol/kg). In kind it is functional, organism-based. In a few lines:
as §2

Experiment [8] concerns Rattus norvegicus. The experiment in a line: Estimated dose giving an approximately maximal decrease of the DA synthesis rate; I = Inactive (>45 umol/kg). In kind it is functional, organism-based. A digest of the protocol:
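Male Sprague-Dawley rats (200–350 g) pretreated with reserpine. Compounds dissolved in saline and given sc at four to six dose levels. Aromatic L-amino acid decarboxylase inhibited with NSD 1015 (100 mg/kg ip, 30 min before death). Brain DOPA measured spectrophotometrically as an index of DA synthesis rate. Experiments run 9–12 a.m. Dose read from separate dose–response curves for each brain area.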

The subject of experiment [9] is Rattus norvegicus. Kind of experiment: Estimated dose giving a half-maximal decrease of the DA synthesis rate in the limbic system of rat brain; I = Inactive (>45 umol/kg). It is filed as functional, organism-based. A digest of the protocol: as §2
Experiment [10] is filed under the species Canis familiaris. The experiment in a line: Emetic activity in dogs given as total dose at which the animal vomits. It is filed as functional, Canis lupus familiaris. In a few lines: as §1
The subject of experiment [11] is Canis familiaris. Kind of experiment: Relative rate of administration of compound in dogs. It is filed as functional, Canis lupus familiaris. A digest of the protocol:
as §1

A further experiment has as its system Canis lupus familiaris. Kind of experiment: Emetic activity in dogs by constant-rate intravenous infusion was measured.

The source made the active and inactive calls.

By ED50 is commonly meant the midpoint of the dose-response relation. In turn, `CCCN(CCC)C1Cc2cccc(O)c2C1` (centres undefined) registered a TED in the experiment listed under Canis familiaris [1] of 25 nM/kg. Moreover, the ED100 in the experiment filed under Rattus norvegicus [2] is 350 nM/kg. In addition, the ED50 in the experiment filed under Rattus norvegicus [3] is 0.063 µmol/kg; in the experiment filed under Rattus norvegicus [5], 0.059 µmol/kg. For the same compound, the Accumulation counts in the experiment filed under Rattus norvegicus [4] is reported as 13; in the experiment listed under Rattus norvegicus [6], 108.
For the compound `CCCN(CCC)CC1CCc2c(O)cccc2C1` (centres undefined), the ED50 result in the experiment on Rattus norvegicus [7] and in the experiment with Rattus norvegicus [9] was “inactive” each time. For the same compound, in the experiment on Rattus norvegicus [8], the ED100 result is “inactive”.
`CCCN(CCC)C1CCc2c(O)cccc2C1` (centres undefined) [5-OH-DPAT] came in with a TED in the experiment listed under Canis familiaris [1] of 4.7 nM/kg. Besides, the ED100 in the experiment filed under Rattus norvegicus [2] is 40 nM/kg. For the same compound, the values for the ED50 in the experiment listed under Rattus norvegicus [3] and in the experiment filed under Rattus norvegicus [5] were 0.009 µmol/kg and 0.011 µmol/kg, respectively. Moreover, the Accumulation counts in the experiment listed under Rattus norvegicus [4] came out at 25; in the experiment filed under Rattus norvegicus [6] it was 76.
In the experiment filed under Canis familiaris [10], `CCCN(CCC)C1Cc2ccc(O)cc2C1` (centres undefined) returned a TED of 247 nM/kg. Further, the ED100 in the experiment listed under Rattus norvegicus [2] was 6500 nM/kg. The ED50 in the experiment filed under Rattus norvegicus [3] was 1.44 µmol/kg; in the experiment listed under Rattus norvegicus [5], 1.25 µmol/kg. Besides, in the experiment with Canis familiaris [11], the rel ko stood at 9.9. Further, the Accumulation counts turned out to be 23 in the experiment listed under Rattus norvegicus [4] and 89 in the experiment listed under Rattus norvegicus [6].
For the compound `CCCN(CCC)CC1Cc2cccc(O)c2C1` (centres undefined), the TED in the experiment filed under Canis familiaris [10] came out at 292 nM/kg. Moreover, the ED100 in the experiment listed under Rattus norvegicus [2] is 4500 nM/kg. For the same compound, the ED50 is 0.96 µmol/kg in the experiment filed under Rattus norvegicus [3] and 0.67 µmol/kg in the experiment listed under Rattus norvegicus [5]. In the experiment with Canis familiaris [11], this compound had a rel ko of 9.1. Also, the Accumulation counts turned out to be 25 in the experiment filed under Rattus norvegicus [4] and 89 in the experiment filed under Rattus norvegicus [6].
As for `CCCN(CCC)C1CCCc2c(O)cccc2C1` (centres undefined), the ED50 result in the experiment on Rattus norvegicus [7] and with Rattus norvegicus [9] was “inactive” in each case. In addition, the ED100 result with Rattus norvegicus [8] was “inactive”.
Regarding `CN1CCc2cccc3c2[C@H]1Cc1ccc(O)c(O)c1-3` [APOMORPHINE], in the experiment listed under Canis familiaris [1], the TED was found to be 32.3 nM/kg. In addition, the ED100 in the experiment filed under Rattus norvegicus [2] is 230 nM/kg. Also, the rel ko in the experiment on Canis lupus familiaris came to 1. Further, the ED50 in the experiment filed under Rattus norvegicus [3] was 0.044 µmol/kg; in the experiment filed under Rattus norvegicus [5], 0.041 µmol/kg. The figures for the Accumulation counts in the experiment filed under Rattus norvegicus [4] and in the experiment filed under Rattus norvegicus [6] were 24 and 64, respectively.
